Experimental data from ChEMBL document CHEMBL1138187, “2-(2-Thienyl)-5,6-dihydroxy-4-carboxypyrimidines as inhibitors of the hepatitis C virus NS5B polymerase: discovery, SAR, modeling, and mutagenesis” (J Med Chem, 2006).
Active and inactive are the calls of the source. The rule behind the calls is not given here.

Legend:
[1] = target: RNA-directed RNA polymerase (Hepacivirus hominis) (UniProt O39930); test: Inhibitory activity against HCV 1b BK NS5B deltaC55 RNA polymerase at 200 uM; details: Hepatitis C virus subtype 1b
[2] = target: RNA-directed RNA polymerase (Hepacivirus hominis) (UniProt O39930); test: Inhibition of replication of HCV 1b BK RNA in Huh7 cells at 100 uM in presence of 10% fetal calf serum; assay type: functional, cell-based; details: Huh-7
Method in brief: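 Subgenomic HCV RNA replicon in Huh-7 cells, modified Bartenschlager procedure with 10% fetal calf serum; compounds first tested at a fixed 100 µM, with EC50 determined only where inhibition exceeded 50%; values averaged over at least three independent determinations.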

[3] = target: RNA-directed RNA polymerase (Hepacivirus hominis) (UniProt O39930); test: Inhibitory activity against HCV 1b BK NS5B deltaC55 RNA polymerase at 50 uM; details: Hepatitis C virus subtype 1b
Huh-7 = test: Cytotoxicity against Huh7 cells upto 100 uM; assay type: functional, cell-based; details: Homo sapiens
[4] = test system: O=c1ccn([C@@H]2O[C@H](COP(=O)(O)OP(=O)(O)OP(=O)(O)O)[C@@H](O)[C@H]2O)c(=O)[nH]1; test: Activity against HCV 1b BK NS5B deltaC55-R158M mutant RNA polymerase; details: Hepatitis C virus subtype 1b
Method in brief: (§1)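 HCV 1b-BK NS5B∆C55 (residues 1-536) carrying R158M or R158K, expressed in E. coli BL21(DE3) and purified. Polymerase run on a homopolymeric template RNA with UTP as substrate; IC50 and UTP Km measured in duplicate.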

[5] = test system: O=c1ccn([C@@H]2O[C@H](COP(=O)(O)OP(=O)(O)OP(=O)(O)O)[C@@H](O)[C@H]2O)c(=O)[nH]1; test: Activity against HCV 1b BK NS5B deltaC55-R158K mutant RNA polymerase; details: Hepatitis C virus subtype 1b; method in brief: as §1
[6] = test system: O=c1ccn([C@@H]2O[C@H](COP(=O)(O)OP(=O)(O)OP(=O)(O)O)[C@@H](O)[C@H]2O)c(=O)[nH]1; test: Activity against HCV 1b BK NS5B deltaC55 RNA polymerase; details: Hepatitis C virus subtype 1b
Method in brief: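 HCV genotype 1b BK-strain NS5B ΔC55 (residues 1-536) expressed in E. coli BL21(DE3) and purified; activity measured with a homopolymeric RNA template, assay run at pH 7.4 with Mg; IC50 is the mean of at least three independent determinations.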

Row | Compound | inhibition [2] | inhibition [3] [%] | other results
1 | O=C(O)c1nc(C2CCCCC2)nc(O)c1O | inactive |  | inhibition [1]: 31%
2 | O=C(O)c1nc(-c2ncc[nH]2)nc(O)c1O |  | 50 | 
3 | O=C(Nc1ccsc1-c1nc(O)c(O)c(C(=O)O)n1)OCCc1ccccc1 | < 20% |  | 
4 | O=C(NCc1ccccc1Cl)Nc1ccsc1-c1nc(O)c(O)c(C(=O)O)n1 |  |  | Activity (Huh-7): inactive
5 | CS(=O)(=O)c1nc(O)c(O)c(C(=O)O)n1 | inactive |  | 
6 | O=C(O)c1nc(Cc2ccccc2)nc(O)c1O |  | 24 | 
7 | CCCCc1nc(O)c(O)c(C(=O)O)n1 |  | 0 | 
8 | RNA-directed RNA polymerase (Hepacivirus hominis) (from UniProt O39930) UNDEFINED MUTATION |  |  | Km [4]: 15 µM; Km [5]: 20 µM
9 | RNA-directed RNA polymerase (Hepacivirus hominis), O39930 |  |  | Km [6]: 6 µM
10 | O=C(O)c1nc(-c2nccn2Cc2ccccc2)nc(O)c1O |  | 30 | 
11 | O=C(O)c1nc(-c2cccs2)nc(O)c1O | inactive |  | 
12 | O=C(O)c1nc(-c2nccs2)nc(O)c1O | < 20% |  | 
13 | CSc1nc(O)c(O)c(C(=O)O)n1 | inactive | 55 | 
